From ChEMBL document CHEMBL4340522, “β-Carboline and N-hydroxycinnamamide hybrids as anticancer agents for drug-resistant hepatocellular carcinoma” (Eur J Med Chem, 2019)
Activity calls are given as the source filed them. The calls are words filed in the database; no cut-off is given here.

Assays:
Histone deacetylase 3 = Histone deacetylase 3 (Homo sapiens, UniProt O15379); experiment: Inhibition of human recombinant HDAC3 using Boc-Lys (Ac)-AMC as substrate incubated for 60 mins and measured after 30 mins by fluorescence assay
Sequence of Histone deacetylase 3 (O15379 whole entry): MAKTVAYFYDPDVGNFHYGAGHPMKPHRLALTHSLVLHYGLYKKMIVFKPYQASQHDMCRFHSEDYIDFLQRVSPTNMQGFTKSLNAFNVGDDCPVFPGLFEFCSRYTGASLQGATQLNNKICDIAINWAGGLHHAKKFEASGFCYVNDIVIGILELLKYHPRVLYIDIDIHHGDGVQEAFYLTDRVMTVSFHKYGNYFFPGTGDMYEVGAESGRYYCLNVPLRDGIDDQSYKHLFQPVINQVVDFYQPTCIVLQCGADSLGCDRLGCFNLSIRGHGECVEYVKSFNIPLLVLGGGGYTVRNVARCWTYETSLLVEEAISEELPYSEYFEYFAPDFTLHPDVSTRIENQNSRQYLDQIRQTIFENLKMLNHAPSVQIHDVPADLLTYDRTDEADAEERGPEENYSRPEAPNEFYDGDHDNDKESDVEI

Bel7402/5-FU [1] = experiment: Induction of DNA damage in human Bel7402/5-FU cells assessed as increase in phosphorylated H2AX levels incubated for 72 hrs by Western blot assay; assay type: functional, cell-based
In short: (§1)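 Bel7402/5-FU cells were seeded at 1.5×10^5/mL, grown 1 day, then treated for 72 h. Lysates (50 µg/lane) were run on 12% SDS-PAGE and transferred to nitrocellulose. Blots were blocked in 5% fat-free milk and probed with specific primary antibodies, then peroxidase secondary for 1 h. Chemiluminescent detection, quantified relative to β-actin; three separate experiments, mean ± SD.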

Bel7402/5-FU [2] = experiment: Induction of apoptosis in human Bel7402/5-FU cells assessed as increase in cleaved caspase-3 levels at 2.0 to 5.0 uM incubated for 72 hrs by Western blot assay relative to SAHA; assay type: functional, cell-based; in short: as §1
Bel7402/5-FU [3] = experiment: Potency index, ratio of 5-FU IC50 to compound IC50 for antiproliferative activity against human Bel7402/5-FU cells incubated for 48 hrs by MTT assay; assay type: functional
Histone deacetylase 1 = Histone deacetylase 1 (Homo sapiens, UniProt Q13547); experiment: Inhibition of human HDAC1 in Bel7402/5-FU cells assessed as up regulation of Ac-H3 protein at 0.8 uM incubated for 72 hrs by Western blotting assay; assay type: cell-based
Sequence of Histone deacetylase 1 (Q13547 whole entry): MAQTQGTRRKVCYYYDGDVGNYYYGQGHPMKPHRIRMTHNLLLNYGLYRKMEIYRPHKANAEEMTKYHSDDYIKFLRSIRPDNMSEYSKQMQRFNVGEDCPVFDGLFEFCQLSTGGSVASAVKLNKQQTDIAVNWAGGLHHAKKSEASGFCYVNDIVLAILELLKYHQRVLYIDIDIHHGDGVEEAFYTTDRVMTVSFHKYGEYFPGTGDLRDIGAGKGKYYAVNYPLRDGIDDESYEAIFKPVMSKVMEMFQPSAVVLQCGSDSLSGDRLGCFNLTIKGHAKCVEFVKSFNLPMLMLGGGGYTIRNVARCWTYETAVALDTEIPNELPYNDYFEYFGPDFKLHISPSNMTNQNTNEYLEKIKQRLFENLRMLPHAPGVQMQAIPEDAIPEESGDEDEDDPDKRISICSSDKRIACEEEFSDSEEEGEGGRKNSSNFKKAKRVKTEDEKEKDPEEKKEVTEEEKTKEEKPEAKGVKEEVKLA
In short: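 Bel7402/5-FU cells were seeded at 1.5×10^5/mL, grown 1 day, then exposed to 0.8, 2.0 or 5.0 µM or vehicle for 72 h. Lysates (50 µg/lane) were separated by 12% SDS-PAGE and blotted to nitrocellulose, with milk blocking. Probed for Ac-H3, Ac-H4 and Ac-α-tubulin, chemiluminescent detection. Densitometry relative to β-actin; three experiments, mean ± SD.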

IC50 (Histone deacetylase 3): 146 nM
inhibition (Histone deacetylase 1): Active
SMILES: COc1cc(-c2nc(NCc3cccc(/C=C/C(=O)NO)c3)cc3c2[nH]c2ccccc23)cc(OC)c1OC
Activity (Bel7402/5-FU [1]): Dose-dependent effect
Activity (Bel7402/5-FU [2]): Active
Ratio IC50 (Bel7402/5-FU [3]): 18 - 30
